Test results from ChEMBL document CHEMBL2331205, “Anti-hepatitis B virus and anti-cancer activities of novel isoflavone analogs” (Eur J Med Chem, 2013).

How the values were obtained:
Huh-7 [1] = test: Ratio of 5-Fu IC50 to compound IC50 for human HuH7 cells after 48 hrs by MTT assay; format: functional
A549 [2] = test: Growth inhibition of human A549 cells after 48 hrs by MTT assay; format: functional, cell-based; conditions: A549, 48 h
Outline: (§1)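 Cells seeded at 8000/well, treated 24 h later in duplicate with a range of concentrations (DMSO stock 10 g/L diluted in fresh medium), 48 h at 37 °C, 5% CO2. MTT (5 mg/ml in PBS) added for 4 h, formazan dissolved in DMSO, absorbance read at 570 nm. IC50 is the concentration giving 50% survival.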

HeLa = test: Growth inhibition of human HeLa cells after 48 hrs by MTT assay; format: functional, cell-based; outline: as §1
[3] = Growth inhibition of human QGY7701 cells after 48 hrs by MTT assay; format: functional; conditions: QGY7701, 48 h; outline: as §1
Huh-7 [4] = test: Growth inhibition of human HuH7 cells after 48 hrs by MTT assay; format: functional, cell-based; conditions: Huh-7, 48 h; outline: as §1
[5] = Growth inhibition of human L02 cells after 48 hrs by MTT assay; format: functional, cell-based; conditions: L02, 48 h; outline: as §1
[6] = Selectivity index, ratio of CC50 for human HepG2(2.2.15) cells to IC50 for HBV infected in human HepG2(2.2.15) cells assessed as inhibition of viral replication; format: functional
Outline: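 Selectivity index calculated as CC50 in HepG2 2.2.15 cells (MTT, 9-day exposure) divided by IC50 for HBV DNA reduction measured by fluorescence PCR after 9 days.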

[7] = Selectivity index, ratio of CC50 for human HepG2(2.2.15) cells to IC50 for HBV infected in human HepG2(2.2.15) cells assessed as inhibition of HBeAg production; format: functional
Outline: (§2)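 Selectivity index calculated as CC50 in HepG2 2.2.15 cells (MTT, 9-day exposure) divided by IC50 for HBeAg or HBsAg reduction (ELISA of 9-day supernatants).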

[8] = Selectivity index, ratio of CC50 for human HepG2(2.2.15) cells to IC50 for HBV infected in human HepG2(2.2.15) cells assessed as inhibition of HBsAg production; format: functional; outline: as §2
[9] = Cytotoxicity against human HepG2(2.2.15) cells compound treated for 48 hrs followed by incubation for 9 days by MTT assay; format: cell-based
Outline: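 HepG2 2.2.15 cells kept 48 h in plates before adding compounds (DMSO stocks serially diluted in medium), then incubated at 37 °C for 9 days. Media-only wells as blank. MTT (5 g/L) added 4 h before lysis in 10% SDS/50% DMF, pH 7.2; OD at 570 nm gives percent cell death; CC50 derived.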

Hepatitis B virus [10] = test: Antiviral activity against HBV infected in human HepG2(2.2.15) cells assessed as inhibition of viral replication after 9 days by fluorescence PCR method; format: functional, organism-based; conditions: HepG2 2.2.15, 216 h
Outline: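 HepG2 2.2.15 cells given a range of compound concentrations for nine days; HBV DNA quantified by fluorescence PCR. IC50 taken as the concentration giving 50% inhibition of HBV DNA replication.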

Hepatitis B virus [11] = test: Antiviral activity against HBV infected in human HepG2(2.2.15) cells assessed as inhibition of HBeAg production after 9 days by ELISA; format: functional, organism-based; conditions: HepG2 2.2.15, 216 h
Outline: (§3)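 HepG2 2.2.15 cells (HBV-producing) given a range of compound concentrations for nine days; culture supernatants collected and HBsAg or HBeAg levels measured by ELISA. IC50 taken as the concentration giving 50% inhibition of antigen level.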

Hepatitis B virus [12] = test: Antiviral activity against HBV infected in human HepG2(2.2.15) cells assessed as inhibition of HBsAg production after 9 days by ELISA; format: functional, organism-based; conditions: HepG2 2.2.15, 216 h; outline: as §3
A549 [13] = test: Ratio of 5-Fu IC50 to compound IC50 for human A549 cells after 48 hrs by MTT assay; format: functional

O=C(/C=C/c1coc2cc(O)ccc2c1=O)Nc1ccccc1
Ratio IC50 (Huh-7 [1]): 4
IC50 (A549 [2]): 24.4 µM
IC50 (HeLa): 9.7 µM
IC50 [3]: 17.9 µM
IC50 (Huh-7 [4]): 3.88 µM
IC50 [5]: > 200 µM
Ratio CC50/IC50 [6]: 28.29
Ratio CC50/IC50 [7]: 61.12
Ratio CC50/IC50 [8]: 18.02
CC50 at 48 h [9]: 821 µM
IC50 (Hepatitis B virus [10]): 29 µM
IC50 (Hepatitis B virus [11]): 13.4 µM
IC50 (Hepatitis B virus [12]): 45.5 µM

Cc1ccc(CNC(=O)/C=C/c2coc3cc(O)ccc3c2=O)cc1
IC50 (A549 [2]): 17.4 µM
IC50 (HeLa): > 100 µM
IC50 [3]: 24.9 µM
IC50 (Huh-7 [4]): > 100 µM
IC50 [5]: > 200 µM
Ratio CC50/IC50 [6]: 35.31
Ratio CC50/IC50 [7]: 26.16
Ratio CC50/IC50 [8]: 30.27
CC50 at 48 h [9]: 501 µM
IC50 (Hepatitis B virus [10]): 14.2 µM
IC50 (Hepatitis B virus [11]): 19.1 µM
IC50 (Hepatitis B virus [12]): 16.5 µM

COc1ccc(CNC(=O)/C=C/c2coc3cc(O)ccc3c2=O)cc1
IC50 (A549 [2]): > 100 µM
IC50 (HeLa): > 100 µM
IC50 [3]: 10 µM
IC50 (Huh-7 [4]): 8.43 µM
IC50 [5]: > 200 µM
Ratio CC50/IC50 [6]: 152.76
Ratio CC50/IC50 [7]: 306.82
Ratio CC50/IC50 [8]: 70.25
CC50 at 48 h [9]: 718 µM
IC50 (Hepatitis B virus [10]): 4.7 µM
IC50 (Hepatitis B virus [11]): 2.34 µM
IC50 (Hepatitis B virus [12]): 10.2 µM

COc1ccc2c(=O)c(/C=C/C(=O)Nc3cccc(Cl)c3)coc2c1
Ratio IC50 (A549 [13]): 12
IC50 (A549 [2]): 0.47 µM
IC50 (HeLa): 11.8 µM
IC50 [3]: > 100 µM
IC50 (Huh-7 [4]): > 100 µM
IC50 [5]: > 200 µM
CC50 at 48 h [9]: 1100 µM
IC50 (Hepatitis B virus [10]): > 100 µM
IC50 (Hepatitis B virus [11]): > 100 µM
IC50 (Hepatitis B virus [12]): > 100 µM

COc1ccc2c(=O)c(/C=C/C(=O)Nc3ccc(Cl)cc3)coc2c1
IC50 (A549 [2]): > 100 µM
IC50 (HeLa): > 100 µM
IC50 [3]: > 100 µM
IC50 (Huh-7 [4]): 37.1 µM
IC50 [5]: > 200 µM
Ratio CC50/IC50 [6]: 4.03
Ratio CC50/IC50 [7]: 12.97
Ratio CC50/IC50 [8]: 2.96
CC50 at 48 h [9]: 272 µM
IC50 (Hepatitis B virus [10]): 67.5 µM
IC50 (Hepatitis B virus [11]): 20.9 µM
IC50 (Hepatitis B virus [12]): 91.7 µM

COc1ccc(CNC(=O)/C=C/c2coc3cc(OC)ccc3c2=O)cc1
IC50 (A549 [2]): 22.5 µM
IC50 (HeLa): > 100 µM
IC50 [3]: 15.7 µM
IC50 (Huh-7 [4]): 7.57 µM
IC50 [5]: > 200 µM
Ratio CC50/IC50 [6]: 1.77
Ratio CC50/IC50 [7]: 2.98
Ratio CC50/IC50 [8]: 3.08
CC50 at 48 h [9]: 43 µM
IC50 (Hepatitis B virus [10]): 24.3 µM
IC50 (Hepatitis B virus [11]): 14.4 µM
IC50 (Hepatitis B virus [12]): 14 µM

COc1ccc2c(=O)c(/C=C/C(=O)NCc3ccc(F)cc3F)coc2c1
IC50 (A549 [2]): 13.3 µM
IC50 (HeLa): > 100 µM
IC50 [3]: > 100 µM
IC50 (Huh-7 [4]): > 100 µM
IC50 [5]: > 200 µM
Ratio CC50/IC50 [6]: 2.14
Ratio CC50/IC50 [7]: 5.35
Ratio CC50/IC50 [8]: 5.55
CC50 at 48 h [9]: 79.2 µM
IC50 (Hepatitis B virus [10]): 37 µM
IC50 (Hepatitis B virus [11]): 14.8 µM
IC50 (Hepatitis B virus [12]): 14.3 µM
